Experimental data taken from PMC9119696 (Nature chemical biology, 2021).

Assays:
GST-Pin1 = GST-Pin1 (Homo sapiens, UniProt Q13526); experiment: Competitive fluorescence polarization; format: binding; conditions: 14 h incubation with recombinant full-length Pin1
Outline: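 GST-Pin1 (250 nM) preincubated 14 h at 4 °C with compound and 5 nM N-terminal fluorescein-labelled peptide probe (Bth-D-pThr-Pip-Nal). Buffer: 10 mM HEPES, 10 mM NaCl, 1% glycerol pH 7.4, 10 µg ml-1 BSA, 0.01% Tween-20, 1 mM DTT. Ki calculated from probe concentration, 85% probe bound and Pin1 concentration. Kinact from dose- and time-dependent runs. n = 3 samples ± s.e.m.; 2 experiments.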

PATU-8988T WT Pin1 cells = experiment: 3D Matrigel dome antiproliferative assay; format: cell-based; conditions: 1 μM, 9-day treatment
Outline: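 1,000 cells per Matrigel dome, one dome per well, left 15 min at 37 °C to solidify. Medium with test compound renewed every 3 days. After 9 days, 3D CellTiter-Glo was added and the plate shaken 1 h at room temperature before reading luminescence. n = 9 biological replicates per condition.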

Pin1 = experiment: Live cell competition pulldown; format: cell-based; conditions: PATU-8988T or HCT116 cells, 5 h
Outline: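 2.5 million cells per 10-cm plate, dosed next day with DMSO or test compound (5 h, or as indicated). Cells washed in cold PBS, scraped and lysed in HEPES pH 7.4/NP-40 buffer with TCEP. Lysate (500 µg) incubated with desthiobiotin probe (1 µM, 1 h, 4 °C), then streptavidin agarose (1.5 h, 4 °C). Pin1 pulldown detected by immunoblot.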

PATU-8988T cells = experiment: Cell cycle analysis; format: cell-based; conditions: 2.5 μM, 4 days
Outline: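 PATU-8988T cells treated 4 days with DMSO (0.1%), test compound or a non-covalent analogue (each 2.5 µM), with medium replaced on day 3; run in triplicate or more. Pulsed with 10 µM BrdU for 1 h, then fixed in 70% ethanol and denatured in 2 M HCl/0.5% Triton X-100 (30 min, RT). Neutralised with 0.1 M Na2B4O7 pH 8.5 and stained overnight at 4 °C with anti-BrdU-FITC. Counterstained with propidium iodide plus RNase A (each 50 µg ml-1) and analysed by FACS.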

Sequence of GST-Pin1 (Q13526 whole entry): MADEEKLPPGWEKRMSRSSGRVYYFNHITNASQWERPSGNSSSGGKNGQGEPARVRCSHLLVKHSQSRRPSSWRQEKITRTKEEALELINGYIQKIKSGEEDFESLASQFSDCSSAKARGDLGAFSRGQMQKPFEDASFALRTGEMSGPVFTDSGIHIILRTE

SMILES: CC(=O)N(CC(C)(C)C)C1CCS(=O)(=O)C1 (stereo not shown) [Sulfopin-AcA]
- competition in FP assay (GST-Pin1): inactive
- antiproliferative activity in 3D Matrigel domes (PATU-8988T WT Pin1 cells): showed no effect in any of the tested systems
- competition of Pin1 pulldown by DTB probe (Pin1): unable to outcompete Pin1 pulldown
- cells in S phase (PATU-8988T cells): did not show this effect
